High-throughput results deposited in PubChem by several laboratories.
In the library only some 1.9% were active in any assay of this set; here they are far more common.
MT stabilize HCS: stabilizes microtubules in HeLa cells. HeLa tubulin immunostaining HCS, 24 h; share of cells brighter than vehicle mean+2SD. % tubulin-high responders, % at 10 µM. 200,000 compounds, 0.83% hits. AID 2205;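 active means plate Z-score above 3 for both tubulin-high and condensed-nucleus cell shares, with cell loss under 80%, at 10 µM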;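 further: anti alpha tubulin signal scored within the nucleus-defined area of each cell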
Autophagy HCS: modulators of autophagy; MEF GFP-LC3 puncta imaging; test concentration mostly 10 µM; calls only at 10 µM (by protocol); 190,000 compounds, 0.98% hits; AID 463193;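 active means percentage of spot-positive cells more than 3 SD above its plate mean, without a fluorescence outlier flag or 80% toxicity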;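 further: spot-positive cell cutoff set from DMSO-treated cells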
Ins promoter up: MIN6 insulin promoter up-regulation. MIN6 insulin promoter-GFP reporter, high-content imaging; active compounds read high. 190,000 compounds, 0.3% hits. z-score at 5 µM;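 active means z-score above 3 at 5 µM with at least 500 cells counted in the well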
HSV augment: HSV replication enhancement; HSV replication augmentation in cells, fold increase; 220,000 compounds, 0.005% hits; maximum fold increase; in the data active means maximum fold increase above about 1.5; tested in PC3 cells
Furin inh: inhibitors of human furin | 220,000 compounds, 0.061% hits | purified furin, fluorogenic substrate cleavage | AID 463115 | inhibition, % at 20 µM or 30 µM; in the data active means inhibition above about 25%
Target sequence (P09958 108-714 limits assumed): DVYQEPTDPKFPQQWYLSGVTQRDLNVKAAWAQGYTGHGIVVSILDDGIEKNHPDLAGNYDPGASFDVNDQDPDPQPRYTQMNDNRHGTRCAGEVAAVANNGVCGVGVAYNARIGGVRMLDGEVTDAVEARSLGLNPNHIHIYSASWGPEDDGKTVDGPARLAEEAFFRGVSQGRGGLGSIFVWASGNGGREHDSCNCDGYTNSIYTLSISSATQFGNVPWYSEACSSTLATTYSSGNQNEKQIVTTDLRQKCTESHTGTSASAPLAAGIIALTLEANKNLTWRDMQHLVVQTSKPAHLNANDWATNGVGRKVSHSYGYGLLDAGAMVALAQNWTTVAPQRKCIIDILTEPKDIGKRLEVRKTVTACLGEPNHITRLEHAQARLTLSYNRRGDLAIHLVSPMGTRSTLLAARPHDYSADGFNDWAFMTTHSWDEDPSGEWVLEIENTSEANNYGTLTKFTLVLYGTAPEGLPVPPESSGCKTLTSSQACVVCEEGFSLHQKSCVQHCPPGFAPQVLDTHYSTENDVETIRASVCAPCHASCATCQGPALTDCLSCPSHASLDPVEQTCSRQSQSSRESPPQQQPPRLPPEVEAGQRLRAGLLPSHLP
b-catenin transl: beta-catenin nuclear translocation modulation. HeLa beta-catenin nuclear translocation, immunofluorescence imaging. nuclear translocation activity, % at 5 µM. 190,000 compounds, 0.3% hits. AID 1665;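 active means nuclear translocation activity above 50% at 5 µM, with a well cell count of 50 or more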;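 further: per-cell ratio of nuclear to cytoplasmic median beta-catenin stain intensity; plate controls were DMSO negative control for no effect and GSK-3 inhibitor IX positive control for full effect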
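System: HeLa cells, endogenous beta-catenin; compound dosing: 5 µM primary single dose, 0.1% DMSO, 0.02–20 µM confirmation series; incubation: 24 h compound exposure at 37°C, 5% CO2; signal: beta-catenin immunofluorescence imaging with DAPI; evaluation: % activation, nuclear-to-cytoplasmic median beta-catenin signal ratio per cell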
Numbers without * were called inactive.

For CCCOC(=O)/C(=C\c1ccc([N+](=O)[O-])o1)NC(=O)c1ccccc1 the results were MT stabilize HCS 2.8, Autophagy HCS active, Ins promoter up -0.15, HSV augment inactive, Furin inh -5.8 and b-catenin transl -3.2.
For CC(C)NC(=O)NS(=O)(=O)c1cnccc1N1CCCCC1 the results were MT stabilize HCS 3.8, Autophagy HCS inactive, HSV augment inactive, Furin inh -14.5 and b-catenin transl -0.1.
Screening COc1ccc(-c2nnc(SCC(=O)Nc3cc(C)on3)n2N)cc1OC returned MT stabilize HCS 1.5, Autophagy HCS inactive, Ins promoter up 0.31, HSV augment inactive, Furin inh -12.9 and b-catenin transl -1.4.
For Cc1nn2c(COc3ccc(NC(=O)C(C)C)cc3)nnc2c2ccccc12 the results were MT stabilize HCS 3.5, Autophagy HCS inactive, HSV augment inactive, Furin inh -28.0 and b-catenin transl 0.5.
Screening O=C(Nc1ccc2c(c1)OCCO2)c1cc(-c2ccccn2)nc2ccc(Br)cc12 returned MT stabilize HCS 3.0, Autophagy HCS active, Ins promoter up 0.22, HSV augment inactive, Furin inh -18.7 and b-catenin transl 0.9.
Screening CC(C)CC(=O)Nc1ccc2c(c1)OCO2 returned MT stabilize HCS 5.3, Autophagy HCS active, Ins promoter up 0.5, HSV augment inactive, Furin inh -27.1 and b-catenin transl -0.7.
Screening COc1ccc(-c2coc3cc4oc(=O)c5ccccc5c4cc23)cc1F returned MT stabilize HCS 11.7, Autophagy HCS inactive, Ins promoter up -1.34, HSV augment inactive, Furin inh -28.3 and b-catenin transl 141.4*.
Oc1nc(Nc2cccc(Cl)c2)sc1/C=C1\C=Nc2ccccc21 was read as MT stabilize HCS 18.3*, Autophagy HCS inactive, Ins promoter up -1.24, HSV augment inactive, Furin inh -10.9 and b-catenin transl 1.0.
`CC(C)n1c(NCc2ccc(N(C)C)cc2)nc2ccccc21` gave MT stabilize HCS 3.0, Autophagy HCS active, Ins promoter up 1.16, HSV augment inactive, Furin inh -22.3 and b-catenin transl -0.3.
C=CCc1cc(Cl)ccc1OCCOCCNCCOC was read as MT stabilize HCS 0.7, Autophagy HCS inactive, Ins promoter up -0.36, HSV augment inactive, Furin inh -6.2 and b-catenin transl 1.3.
Screening Cc1nc(NCCCn2ccnc2)c2oc3ccccc3c2n1 returned MT stabilize HCS 2.7, Autophagy HCS inactive, Ins promoter up 0.53, HSV augment inactive, Furin inh -19.6 and b-catenin transl 0.0.
`CN1CCN(C(=O)C2CCC(CNS(=O)(=O)c3cccc4cccnc34)CC2)CC1` (centres undefined) gave MT stabilize HCS 2.3, Autophagy HCS inactive, Ins promoter up -0.48, HSV augment inactive and Furin inh -24.5.
CCc1ccc2c(c1)C(=O)C(=O)N2CC(=O)Nc1ccc(NC(=O)c2ccccn2)cc1 was read as MT stabilize HCS 2.0, Autophagy HCS inactive, Ins promoter up -0.07, HSV augment inactive, Furin inh -22.4 and b-catenin transl 0.7.
`C=CCN1CC(O)=C(c2ccccc2)C1=N` gave MT stabilize HCS 34.2*, Autophagy HCS inactive, Ins promoter up 0.72, HSV augment inactive, Furin inh -14.5 and b-catenin transl 4.7.
Screening CCCSc1nc(C)nc2c1c(=O)n(C)c(=O)n2C returned MT stabilize HCS 5.4, Autophagy HCS active, Ins promoter up 1.23, HSV augment inactive, Furin inh -30.9 and b-catenin transl 1.3.
Screening c1ccc2sc(SCSc3nc4ccccc4s3)nc2c1 returned Ins promoter up -0.27, HSV augment inactive, Furin inh -17.2 and b-catenin transl 1.5.
`CC1(CCl)N([O-])C2=C(CCCC2)[N+]1=O` (centres undefined) gave Ins promoter up -0.08, HSV augment inactive, Furin inh -16.3 and b-catenin transl 0.7.
For N=C1C(c2ccccc2)=C(O)CN1CCCO the results were MT stabilize HCS 4.4, Autophagy HCS inactive, Ins promoter up 0.16, HSV augment inactive, Furin inh -6.0 and b-catenin transl -2.6.
For Cc1cccc(NC(=O)COC(=O)c2cccc3c2C(=O)c2ccccc2C3=O)c1C the results were MT stabilize HCS 2.9, Autophagy HCS inactive, Ins promoter up -0.9, HSV augment inactive, Furin inh -6.3 and b-catenin transl 0.6.
`O=C(Cn1c(=O)c(=O)n(Cc2ccccc2)c2ccc(Cl)cc21)Nc1ccc(F)cc1F` gave MT stabilize HCS 26.5*, Autophagy HCS inactive, Ins promoter up 0.83, HSV augment inactive, Furin inh -31.1 and b-catenin transl -0.2.
For COc1ccc(OC)c(Nc2nc(-c3cccc([N+](=O)[O-])c3)nc3ccccc23)c1 the results were MT stabilize HCS 1.4, Autophagy HCS active, Ins promoter up 0.01, HSV augment inactive, Furin inh -7.0 and b-catenin transl -1.1.
CCOC(=O)[C@@H]1[C@H]2COc3cc(OC)ccc3[C@@H]2N2C(=O)N(c3ccc(Cl)cc3)C(=O)[C@]12C was read as HSV augment inactive.
`COc1ccc(-c2noc(CCC(=O)NCCCN3CCN(c4ccc(F)cc4)CC3)n2)cc1` gave MT stabilize HCS 1.7, Autophagy HCS inactive, Ins promoter up -0.61, HSV augment inactive, Furin inh -18.6 and b-catenin transl 0.3.
`Cc1cc(C)c(S(=O)(=O)NC(C)C)c(C)c1-n1cnnn1` gave MT stabilize HCS 2.9, Autophagy HCS inactive, Ins promoter up 0.72, HSV augment inactive, Furin inh -25.0 and b-catenin transl -2.1.
`Nc1c(C(=O)Nc2ccc(S(=O)(=O)N3CCCC3)cc2)sc2nc3ccc(OC(F)(F)F)cc3cc12` gave MT stabilize HCS 7.5, Autophagy HCS active, Ins promoter up 2.24, Furin inh -11.0 and b-catenin transl 0.1.
`CCOC(=O)Nc1ccc2nc(N3CCCCCC3)sc2c1` gave Ins promoter up -0.41, HSV augment inactive, Furin inh -28.1 and b-catenin transl 84.4*.
Screening COc1cc(-c2cc(C(=O)Nc3ccc(S(=O)(=O)NCc4ccco4)cc3)c3ccccc3n2)cc(OC)c1OC returned MT stabilize HCS 2.5, Autophagy HCS active, Ins promoter up -0.96, HSV augment inactive and Furin inh -5.0.
`C=CCOc1ccc(C2C(C#N)=C(N)N(Nc3ccccc3)C3=C2C(=O)CCC3)cc1OC` (centres undefined) gave MT stabilize HCS 39.5*, Autophagy HCS inactive, Ins promoter up 0.56, HSV augment inactive, Furin inh -10.6 and b-catenin transl 0.5.
For Nc1cc(=O)[nH]n1C1CCCCC1 the results were MT stabilize HCS 2.5, Autophagy HCS active, Ins promoter up 0.74, HSV augment inactive, Furin inh -8.7 and b-catenin transl -2.3.
